Experimental data as given in ChEMBL document CHEMBL1759935, “Pharmacokinetic optimisation of novel indole-2-carboxamide cannabinoid CB1 antagonists” (Bioorg Med Chem Lett, 2011).

Key:
[1] = Intrinsic clearance in human liver microsomes in presence of NADPH; type: ADME, Microsome
How it was run: (§1)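 Pooled human microsomes (gut or liver) at 0.5 mg protein/mL with 1 mM NADPH, pH 7.4 (P450 pathway). Compound loss followed by LC–MS/MS in duplicate time-course incubations; intrinsic clearance given per mg protein.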

[2] = biological target: Cannabinoid receptor 2 (Homo sapiens, UniProt P34972); experiment: Displacement of [3H]CP55940 from human recombinant CB2 receptor expressed in Sf9 cells
Chain of Cannabinoid receptor 2 (P34972 whole entry): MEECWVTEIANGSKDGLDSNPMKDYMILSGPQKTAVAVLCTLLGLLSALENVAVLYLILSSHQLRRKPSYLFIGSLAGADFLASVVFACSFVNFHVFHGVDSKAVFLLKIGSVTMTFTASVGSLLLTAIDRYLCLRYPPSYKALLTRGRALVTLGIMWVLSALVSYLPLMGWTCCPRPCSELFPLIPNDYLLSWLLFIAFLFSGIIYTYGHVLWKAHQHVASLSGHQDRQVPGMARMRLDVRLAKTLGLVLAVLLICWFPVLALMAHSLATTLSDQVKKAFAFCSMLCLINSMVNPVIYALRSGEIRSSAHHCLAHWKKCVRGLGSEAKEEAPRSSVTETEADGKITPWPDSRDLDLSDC
How it was run: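 Competition binding against [3H]CP55,940 on membranes from Sf9 cells expressing recombinant human CB2 receptor; run at least in duplicate.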

[3] = Intrinsic clearance in human liver microsomes in presence of UGT; type: ADME, Microsome
How it was run: (§2)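 UGT pathway: human gut or liver microsomes at 0.5 mg protein/mL with 2 mM UDPGA, alamethicin and 1 mM MgCl2, pH 7.1. Compound depletion measured by LC–MS/MS in duplicate time-course incubations; intrinsic clearance expressed per mg protein.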

[4] = biological target: T1, Cannabinoid receptor 1 (Homo sapiens, UniProt P21554); experiment: Antagonist activity against human CB1 receptor; type: functional
T1 sequence (P21554 whole entry): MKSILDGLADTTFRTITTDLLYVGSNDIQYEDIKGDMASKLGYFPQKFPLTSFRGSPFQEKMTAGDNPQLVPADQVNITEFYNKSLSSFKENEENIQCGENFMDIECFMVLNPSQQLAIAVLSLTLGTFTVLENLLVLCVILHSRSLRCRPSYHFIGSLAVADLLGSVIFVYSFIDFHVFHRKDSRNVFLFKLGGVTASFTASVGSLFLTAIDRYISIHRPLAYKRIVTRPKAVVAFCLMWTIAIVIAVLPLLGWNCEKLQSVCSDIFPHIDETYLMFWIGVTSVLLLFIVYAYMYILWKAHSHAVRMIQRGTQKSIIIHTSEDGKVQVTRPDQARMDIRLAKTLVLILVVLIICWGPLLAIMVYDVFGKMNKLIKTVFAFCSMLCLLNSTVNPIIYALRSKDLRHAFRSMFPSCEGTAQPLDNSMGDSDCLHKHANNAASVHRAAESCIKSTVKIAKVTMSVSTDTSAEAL

[5] = Intrinsic clearance in human gut microsomes in presence of UGT; type: ADME, Microsome; how it was run: as §2
[6] = Intrinsic clearance in human gut microsomes in presence of NADPH; type: ADME, Microsome; how it was run: as §1
[7] = biological target: T1, Cannabinoid receptor 1; experiment: biochemical; type: cell-based, CHO
[8] = system: Mus musculus; experiment: Inhibition of WIN55212-2-induced hypothermia in po dosed mouse assessed as change in rectal temperature administered 15 mins before WIN55212-2 challenge measured after 75 mins; type: functional; conditions: read-out: ID50 (the source's name)
How it was run: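 Antagonist or vehicle (5% mulgofen in saline, 10 mL/kg) given orally 75 min before rectal temperature reading. WIN 55,212-2 mesylate (10 mL/kg) given sc 60 min before the reading, at its time of maximal hypothermia. Metal probe with vaseline inserted about 1.5 cm; highest temperature stable for 10 s recorded. ID50 reported with confidence interval.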

[9] = Intrinsic clearance in rat gut microsomes in presence of NADPH; type: ADME, Microsome
How it was run: (§3)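 P450 pathway: compound depletion in duplicate time-course incubations of microsomes at 0.5 mg protein/mL with 1 mM NADPH, pH 7.4. Liver microsomes prepared in-house; small intestinal microsomes purchased. Loss measured by LC–MS/MS; CL_int expressed per mg microsomal protein.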

[10] = species: Rattus norvegicus; experiment: Clearance in rat; type: ADME, organism-based; conditions: in vivo
[11] = Intrinsic clearance in rat gut microsomes in presence of UGT; type: ADME, Microsome
How it was run: (§4)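 UGT pathway: compound loss in duplicate time-course incubations of liver (prepared in-house) or small intestinal microsomes at 0.5 mg protein/mL, with 2 mM UDPGA, alamethicin and 1 mM MgCl₂ at pH 7.1. Detection by LC–MS/MS; CL_int expressed per mg microsomal protein.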

[12] = species: Mus musculus; experiment: Clearance in mouse; type: ADME, organism-based; conditions: in vivo
[13] = Intrinsic clearance in mouse liver microsomes in presence of UGT; type: ADME, Microsome; how it was run: as §4
[14] = Intrinsic clearance in rat liver microsomes in presence of NADPH; type: ADME, Microsome; how it was run: as §3
[15] = Intrinsic clearance in dog liver microsomes in presence of UGT; type: ADME, Canis lupus familiaris, Microsome; how it was run: as §4
[16] = Bioavailability in mouse; type: ADME, organism-based; conditions: in vivo
[17] = species: Canis familiaris; experiment: Clearance in dog; type: ADME, organism-based, Canis lupus familiaris; conditions: in vivo
[18] = Intrinsic clearance in mouse gut microsomes in presence of NADPH; type: ADME, Microsome; how it was run: as §3
[19] = Intrinsic clearance in dog liver microsomes in presence of NADPH; type: ADME, Canis lupus familiaris, Microsome; how it was run: as §3
[20] = Intrinsic clearance in mouse gut microsomes in presence of UGT; type: ADME, Microsome; how it was run: as §4
[21] = Bioavailability in rat; type: ADME, organism-based; conditions: in vivo
[22] = Intrinsic clearance in mouse liver microsomes in presence of NADPH; type: ADME, Microsome; how it was run: as §3
[23] = Intrinsic clearance in rat liver microsomes in presence of UGT; type: ADME, Microsome; how it was run: as §4
[24] = Intrinsic clearance in dog gut microsomes in presence of NADPH; type: ADME, Canis lupus familiaris, Microsome; how it was run: as §3
[25] = Bioavailability in dog; type: ADME, organism-based, Canis lupus familiaris; conditions: in vivo
[26] = Intrinsic clearance in dog gut microsomes in presence of UGT; type: ADME, Canis lupus familiaris, Microsome; how it was run: as §4
[27] = species: Homo sapiens; experiment: Clearance in human; type: ADME, organism-based; conditions: in vivo
[28] = clinical; conditions: human, in vivo

Structure (SMILES) | microsomal CLint [1] | microsomal CLint [3] | IC50 [4] | microsomal CLint [5] | microsomal CLint [6] | Ki [7] | ED50 [8] | also measured
CC(C)(CO)CNC(=O)c1cc2cc(C#N)ccc2n1Cc1cccc(OC(F)(F)F)c1 | 62 µL/min/mg | 20 µL/min/mg | 1.82 nM | 136 µL/min/mg | < 6 µL/min/mg | 0.794 nM | 3.42 µmol/kg | Ki [2]: > 10 µM
COc1ccc(OC(F)(F)F)cc1Cn1c(C(=O)NCC(C)(C)CO)cc2cc(C#N)ccc21 | 69 µL/min/mg | 31 µL/min/mg | 1.17 nM | 68 µL/min/mg | < 6 µL/min/mg | 0.398 nM | 0.88 µmol/kg | microsomal CLint [9]: < 6 µL/min/mg; clearance [10]: 104 mL/min/kg; microsomal CLint [11]: < 6 µL/min/mg; Ki [2]: > 10 µM; clearance [12]: 17 mL/min/kg; microsomal CLint [13]: < 6 µL/min/mg; microsomal CLint [14]: 69 µL/min/mg; microsomal CLint [15]: 7 µL/min/mg; bioavailability [16]: 30%; clearance [17]: 7 mL/min/kg; microsomal CLint [18]: < 6 µL/min/mg; microsomal CLint [19]: < 6 µL/min/mg; microsomal CLint [20]: < 6 µL/min/mg; bioavailability [21]: 8%; microsomal CLint [22]: 45 µL/min/mg; microsomal CLint [23]: 191 µL/min/mg; microsomal CLint [24]: < 6 µL/min/mg; bioavailability [25]: 67%; microsomal CLint [26]: < 6 µL/min/mg
CCOc1ccc(OC(F)(F)F)cc1Cn1c(C(=O)NCC(C)(C)CO)cc2cc(C#N)ccc21 | 103 µL/min/mg | 20 µL/min/mg | 8.32 nM | 103 µL/min/mg | < 6 µL/min/mg | – | – | –
CC(C)(CO)CNC(=O)c1cc2cc(C#N)ccc2n1Cc1cc(Cl)cc(Cl)c1 | 103 µL/min/mg | 22 µL/min/mg | 5.37 nM | 98 µL/min/mg | < 6 µL/min/mg | – | – | –
COc1ccc(Cl)cc1Cn1c(C(=O)NCC(C)(C)CO)cc2cc(C#N)ccc21 | 83 µL/min/mg | 10 µL/min/mg | 2 nM | 63 µL/min/mg | < 6 µL/min/mg | – | – | –
COc1ccc(OC(F)(F)F)cc1Cn1c(C(=O)NCC(C)(C)O)cc2cc(C#N)ccc21 | < 6 µL/min/mg | < 6 µL/min/mg | 22.4 nM | 8 µL/min/mg | < 6 µL/min/mg | 5.5 nM | > 10 µmol/kg | –
COc1ccc(C(F)(F)F)cc1Cn1c(C(=O)NCC(C)(C)O)cc2cc(C#N)ccc21 | 7 µL/min/mg | < 6 µL/min/mg | 11.5 nM | < 6 µL/min/mg | < 6 µL/min/mg | 7.59 nM | > 10 µmol/kg | –
CC(C)(O)CCNC(=O)c1cc2cc(C#N)ccc2n1Cc1cccc(OC(F)(F)F)c1 | 9 µL/min/mg | < 6 µL/min/mg | 13.5 nM | 9 µL/min/mg | < 6 µL/min/mg | 5.01 nM | 9.67 µmol/kg | –
Cc1ccc(C(F)(F)F)cc1Cn1c(C(=O)NCCC(C)(C)O)cc2cc(C#N)ccc21 | 12 µL/min/mg | < 6 µL/min/mg | 5.13 nM | < 6 µL/min/mg | < 6 µL/min/mg | 4.37 nM | 1.16 µmol/kg | microsomal CLint [9]: < 6 µL/min/mg; clearance [10]: 200 mL/min/kg; microsomal CLint [11]: < 6 µL/min/mg; Ki [2]: > 10 µM; clearance [12]: 10 mL/min/kg; microsomal CLint [13]: < 6 µL/min/mg; microsomal CLint [14]: > 280 µL/min/mg; microsomal CLint [15]: < 6 µL/min/mg; bioavailability [16]: 31%; clearance [17]: 15 mL/min/kg; microsomal CLint [18]: < 6 µL/min/mg; microsomal CLint [19]: 17 µL/min/mg; microsomal CLint [20]: < 6 µL/min/mg; bioavailability [21]: 2%; microsomal CLint [22]: 33 µL/min/mg; microsomal CLint [23]: > 280 µL/min/mg; microsomal CLint [24]: < 6 µL/min/mg; bioavailability [25]: 42%; microsomal CLint [26]: < 6 µL/min/mg
O=C(c1ccc(OCCN2CCCCC2)cc1)c1c(-c2ccc(O)cc2)sc2cc(O)ccc12 [RALOXIFENE] | 79 µL/min/mg | 24 µL/min/mg | – | 346 µL/min/mg | < 6 µL/min/mg | – | – | microsomal CLint [9]: < 6 µL/min/mg; clearance [10]: 58 mL/min/kg; microsomal CLint [11]: 5 µL/min/mg; clearance [12]: 108 mL/min/kg; microsomal CLint [13]: < 6 µL/min/mg; microsomal CLint [14]: 79 µL/min/mg; microsomal CLint [15]: 26 µL/min/mg; bioavailability [16]: 10%; clearance [27]: 21 mL/min/kg; clearance [17]: 40 mL/min/kg; microsomal CLint [18]: < 6 µL/min/mg; microsomal CLint [19]: 178 µL/min/mg; microsomal CLint [20]: 34 µL/min/mg; bioavailability [21]: 4%; microsomal CLint [22]: 66 µL/min/mg; microsomal CLint [23]: 11 µL/min/mg; microsomal CLint [24]: < 6 µL/min/mg; bioavailability [25]: 5%; bioavailability [28]: 2%; microsomal CLint [26]: 22 µL/min/mg
Cc1c(C(=O)NN2CCCCC2)nn(-c2ccc(Cl)cc2Cl)c1-c1ccc(Cl)cc1 [RIMONABANT] | 69 µL/min/mg | < 6 µL/min/mg | – | < 6 µL/min/mg | < 6 µL/min/mg | – | 1.29 µmol/kg | –
